Assay outcomes: PubChem BioAssay, several laboratories
Calb FLC – affects C. albicans growth with fluconazole. growth inhibition, % (no concentration beside the values). C. albicans CaCi-2 (fluconazole-resistant clinical isolate) + fluconazole, Alamar Blue growth, 48 h. AID 1979. 300,000 tested, 0.57% active;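 active = growth inhibition above about 58% in most replicates, limit read from the data, passing the limit was not always enough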;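 also: all wells also contain fluconazole at 8 µg/ml as a sub-toxic cotreatment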
ASAP1 inh – ASAP1 ArfGAP inhibition; Q9ULH1; ASAP1-stimulated ARF1 GTP hydrolysis, GDP FP detection; inhibition, % at 16.5 µM; 360,000 tested, 0.19% active; in the data active = inhibition above about 25%
HGIII-sPLA2 inh – Blocks human group III sPLA2 activity. QFRET BODIPY PC-A2 liposome hydrolysis, fluorescence. 370,000 tested, 0.56% active. inhibition, % at 12.2 µM. Q9NZ20;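 active = inhibition above mean plus 3 SD of compounds lying within the high and low control bounds, cut at about 19% in these data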
Target sequence (Q9NZ20 whole entry, looked up): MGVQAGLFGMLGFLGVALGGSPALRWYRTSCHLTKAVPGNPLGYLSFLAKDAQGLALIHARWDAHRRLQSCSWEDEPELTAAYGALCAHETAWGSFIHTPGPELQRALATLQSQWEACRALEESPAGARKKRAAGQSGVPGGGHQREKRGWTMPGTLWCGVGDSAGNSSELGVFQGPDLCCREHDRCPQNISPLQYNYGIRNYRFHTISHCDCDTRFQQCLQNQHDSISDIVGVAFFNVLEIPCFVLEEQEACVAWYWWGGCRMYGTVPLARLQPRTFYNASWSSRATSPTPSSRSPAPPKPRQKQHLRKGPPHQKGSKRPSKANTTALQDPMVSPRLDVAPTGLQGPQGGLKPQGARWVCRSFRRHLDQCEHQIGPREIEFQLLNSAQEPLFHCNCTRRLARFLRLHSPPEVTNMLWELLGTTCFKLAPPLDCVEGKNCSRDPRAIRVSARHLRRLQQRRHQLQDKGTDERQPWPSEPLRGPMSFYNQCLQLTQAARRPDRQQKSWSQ
SKKanGAS inh – SKKanGAS growth inhibition. AID 1662. 300,000 tested, 1.3% active. inhibition, % at 7.5 µM. S. pyogenes SKKanGAS, kanamycin growth, BacTiter-Glo, 6 h;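 active = mean replicate score, as percent of positive control median, at least 50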;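 also: strain carries kanamycin resistance gene driven by streptokinase promoter and grows in 40 µg/ml kanamycin; loss of luminescence reflects streptokinase promoter inhibition or plain growth inhibition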
ARFGAP1 inh – inhibits rat ARF GTPase activating protein 1. inhibition, % at 16.5 µM. 360,000 tested, 0.26% active. Q62848. Arfgap1-stimulated ARF1 GTP hydrolysis, GDP FP detection. AID 651572;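 active = inhibition above a per-plate limit, mean inhibition of low control wells plus 3 SD, cut at about 25% in these data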
Target sequence (Q62848 1-136 limits assumed): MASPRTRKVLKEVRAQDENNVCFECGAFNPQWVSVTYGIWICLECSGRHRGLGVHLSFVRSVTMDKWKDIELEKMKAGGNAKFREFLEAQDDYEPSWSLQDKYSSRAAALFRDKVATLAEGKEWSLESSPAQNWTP
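System: truncated rat Arfgap1 GAP domain / Medium: HEPES-based buffer, pH 7.5 / Also added: N-terminally truncated human ARF1-GTP substrate / Incubation: enzyme reaction 120 min at 25 °C after 20 min preincubation / Measured by: FP of antibody-bound GDP Alexa 633 tracer, ex 620/em 688 nm / Replicates: singlicate, each compound tested once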
Of the large screens only hits and unclear results are named; the others gave an inactive call. Compounds with a hit are over-represented: about 2.3% of the library has one in this group of screens.

O=C(Nc1ccc(F)c(Cl)c1)C1CCCC1	none
O=C1CSC(c2cccs2)N1c1nncs1 (centres undefined)	none (no result: Calb FLC, SKKanGAS inh)
Cc1cccc(C)c1Nc1c(-c2ccccn2)nc2ccccn12	SKKanGAS inh 96.6
Cc1nn(-c2ccccc2)c(N)c1N=Nc1ccc(Cl)cc1	Calb FLC 98
CCCCn1c(SCC(=O)c2ccccc2)nc2c1c(=O)[nH]c(=O)n2C	SKKanGAS inh 80
Cc1ccc(-c2csc3ncn(CC#N)c(=O)c23)cc1	none
C/C(=N\NC(=O)c1ccccn1)c1ccc(Cl)cc1	none
NS(=O)(=O)c1ccc(N2N=C(c3ccccc3)CC2c2cccc(F)c2)cc1 (centres undefined)	none
O=C(O)c1ccc(N2C(=O)CC(SC(=NCc3ccc4c(c3)OCO4)Nc3ccc(F)cc3)C2=O)cc1 (centres undefined)	SKKanGAS inh 59.5
Cc1ccc(-n2nnnc2C(Cl)c2nnnn2-c2ccc(C)cc2)cc1	Calb FLC 96
C[C@H]1COc2cc(Br)ccc2S(=O)(=O)N1Cc1cn(Cc2ccc(Cl)cc2)nn1	none (no result: Calb FLC, ASAP1 inh, SKKanGAS inh, ARFGAP1 inh)
CCc1nnc(NC(=O)CSc2nnc(CNc3cccc(C)c3)n2-c2ccccc2)s1	Calb FLC 116
Nc1[nH]c(C(=O)c2ccc(Br)cc2)c(-c2cccc3ccccc23)c1C(=O)NCCc1c[nH]c2ccccc12	none (no result: Calb FLC, SKKanGAS inh)
Cn1cc(C(=O)N/N=C/c2c(O)ccc3ccccc23)ccc1=O	none
Cc1ccc(CNC(=O)c2ccc(N3CCC4(CC3)CC(c3ccccc3)=NO4)c(NC(=O)c3ccco3)c2)cc1	none
O=C(Nc1ccc(Cl)cc1)Nc1cc([N+](=O)[O-])ccc1F	none
CCC(C)n1cnc2c(c1=O)c1nc3ccccc3nc1n2Cc1ccc2c(c1)OCO2 (centres undefined)	Calb FLC 99.9 (no result: ASAP1 inh, HGIII-sPLA2 inh, ARFGAP1 inh)
Cc1ccc(NC(=S)NC(=O)C2CC2)cc1Cl	Calb FLC 112 (no result: SKKanGAS inh)
CCCOc1ccc(Cc2c(Cl)nc(SC)nc2N(C)C)cc1	SKKanGAS inh 64
CCNc1nc(Oc2c(Cl)cccc2Cl)cc(C(F)(F)F)n1	SKKanGAS inh 53
C/C(=N\NC(=O)COc1ccccc1-c1ccccc1)c1ccc(O)cc1O	SKKanGAS inh 86
Nc1ccn([C@@H]2O[C@H](C(=O)N[C@H](Cc3ccccc3)C(=O)NCC(=O)N3CCOCC3)[C@@H](O)[C@H]2O)c(=O)n1	none (no result: Calb FLC, SKKanGAS inh)
CCC(=O)Nc1sc2c(c1C(N)=O)CCN(C(C)=O)C2	none
Nc1nn(-c2ccccc2)c(N)c1N=Nc1ccccc1F	none
COc1cc(Br)cc(/C=C/c2ccc3cccc(O)c3n2)c1OC	SKKanGAS inh 93
COc1ccc2c(c1)[C@H]1[C@H](CO2)[C@H](c2ccccc2)[C@]2(C)C(=O)Nc3cc(C)ccc3C(=O)N12	none (no result: Calb FLC, SKKanGAS inh)
CCCCC(=O)N(C)c1c(CC)nc2c(OCC(=O)c3ccc(Cl)cc3Cl)cccn12	none (no result: Calb FLC, SKKanGAS inh)
O=C(NC1=C(Nc2ccc(F)cc2)C(=O)c2ccccc2C1=O)c1ccc(Cl)cc1	SKKanGAS inh 51
O=C1CC(c2ccccc2)CC(=NCCO)/C1=C(\O)CCCN1C(=O)c2ccccc2C1=O (centres undefined)	Calb FLC 64
O=C(N/N=C/c1c(O)ccc2ccccc12)c1cccnc1	Calb FLC 100
O=C(Nc1cccc(C(F)(F)F)c1)Oc1ccc(Cl)c2cccnc12	SKKanGAS inh 99.3
CCOc1cc2c3c(c1)C1(OCCO1)C(=O)N3C(C)(C)CC2C (centres undefined)	none
O=C(NNC(=O)c1cc(-c2ccc(Cl)c(Cl)c2)nc2ccccc12)Nc1ccccc1	SKKanGAS inh 75.9
CCc1nnn2c1Cn1c3ccccc3c(=O)n1[C@@H](C(C)C)C2	none (no result: Calb FLC, ASAP1 inh, SKKanGAS inh, ARFGAP1 inh)
Cn1nc(-c2ccccc2)c(CSc2ccccc2)c1Cl	SKKanGAS inh 62
COCCCn1c(=O)/c(=C\c2ccccc2OC(C)C)s/c1=C(/C#N)C(=O)Nc1ccc(C(=O)O)cc1	SKKanGAS inh 53.9
COc1ccc(NC(=O)c2cccc(-c3ccc(O)cc3)c2)cn1	SKKanGAS inh 52.9
O=C(NNC1=C(C(=O)C(F)(F)F)CCC1)c1cccc(Cl)c1	Calb FLC 101, SKKanGAS inh 96
COc1ccc(/C=N/Nc2nc(Nc3ccccc3)nc(N3CCCC3)n2)cc1[N+](=O)[O-]	none
Cc1ccc(-c2c(C#N)c(N)n3c(nc4ccccc43)c2C#N)cc1	SKKanGAS inh 52.2
C[C@H]1c2cccc(O)c2C(O)=C2C(=O)[C@]3(O)C(O)=C(C(N)=O)C(=O)[C@@H](N(C)C)[C@@H]3[C@@H](O)[C@@H]21	SKKanGAS inh 97 (no result: Calb FLC, ASAP1 inh, HGIII-sPLA2 inh, ARFGAP1 inh)
NS(=O)(=O)c1ccc(N2N=C(c3ccc(Br)cc3)CC2c2ccc(F)cc2)cc1 (centres undefined)	SKKanGAS inh 71.6
CCOC(=O)c1c(C)[nH]c(C(=O)OCC(=O)N(C)c2c(N)n(Cc3ccccc3)c(=O)[nH]c2=O)c1C	none (no result: Calb FLC, SKKanGAS inh)
S=C1NC(C23CC4CC(CC(C4)C2)C3)=CC(c2ccc3c(c2)OCO3)N1 (centres undefined)	SKKanGAS inh 57.8
O=C(NNC(=O)c1cc(Cl)ccc1O)c1ccc(NS(=O)(=O)c2cccs2)cc1	Calb FLC 84.3
Cn1nnnc1SCC1=C(C(=O)O)N2C(=O)[C@@H](NC(=O)[C@H](O)c3ccccc3)[C@H]2SC1	none (no result: Calb FLC, ASAP1 inh, HGIII-sPLA2 inh, ARFGAP1 inh)
COc1ccc(C2c3ccsc3CCN2C(=O)C(C)(C)C)cc1 (centres undefined)	SKKanGAS inh 50.3
COc1ccc(S(=O)(=O)N(C)c2ccc(C(=O)NCCC(C)C)cc2)cc1	none
CCCN(C(=O)c1cn(CCC)c2ccccc12)c1ccc(Oc2cccnc2)cc1	none (no result: Calb FLC, SKKanGAS inh)
Cc1nc(-c2ccc3c(c2)CCC(=O)N3)cs1	none
CCCCCCN1N=C(C)C(C(=O)c2ccc(Cl)cc2)C1=O (centres undefined)	SKKanGAS inh 50
C[C@@H]1CN(c2c(F)c(F)c3c(=O)c(C(=O)O)cn(C4CC4)c3c2F)C[C@H](C)N1	SKKanGAS inh 64.6
COc1cc(CNc2ccc(N3CCCC3)cc2)cc(Cl)c1OC	Calb FLC 87
COC1=C[C@H](C(=O)NC2CCN(Cc3ccccc3)CC2)[C@@]2(C)Cc3ccccc3[C@H]2CC1=O	none (no result: Calb FLC, ASAP1 inh, SKKanGAS inh, ARFGAP1 inh)
CN(C)[C@@H]1CCN(c2ccc3c(c2)O[C@H]2CCN(C2)S3(=O)=O)C1	none (no result: Calb FLC, ASAP1 inh, SKKanGAS inh, ARFGAP1 inh)
CC(=O)O/N=C/c1c(N2CCOCC2)n(C)c2ccccc12	Calb FLC 99
Cc1occc1-c1nnc(SCC(=O)N2CCN(c3ncccn3)CC2)n1-c1ccccc1	none (no result: Calb FLC, ASAP1 inh, SKKanGAS inh, ARFGAP1 inh)
COc1ccc(OC)c(-c2cc(C3CCN(c4cc(Cl)nc(N)n4)CC3)[nH]n2)c1	none
O=C(Nc1ccc(Cl)c(Cl)c1)C1=Cc2ccccc2OC1	SKKanGAS inh 75
O=C(O)CN1C(=O)/C(=C\c2cc(Br)ccc2OCc2ccccc2Cl)SC1=S	SKKanGAS inh 94.6
O=C(Nc1nnc(C2CC2)o1)c1ccc(S(=O)(=O)N2CCc3ccccc3C2)cc1	none
CCCc1cc2c(O)ccc(O)c2c(=O)o1	none (no result: Calb FLC, SKKanGAS inh)
